In ChEMBL document CHEMBL1909563, “Anti-inflammatory triterpenoid saponins from the stem bark of Kalopanax pictus” (J Nat Prod, 2011):
Activity calls are given as the source filed them. The calls are words filed in the database; no cut-off is given here.

What was measured:
Format in all cases: cell-based
HepG2 [1] = assay: Inhibition of NF-kappaB-induced COX2 mRNA expression in TNF-alpha-stimulated human HepG2 cells after 1 hr by RT-PCR analysis
Procedure, shortened: (§1)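 HepG2 cells stimulated with TNFα alone or with compound at 0.1, 1 and 10 μM; COX-2 and iNOS mRNA measured against β-actin housekeeping control. Mean ± SD (n = 6); significance versus TNFα-stimulated cells by Dunnett's multiple comparison test (p < 0.05, p < 0.01).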

HepG2 [2] = assay: Cytotoxicity against human HepG2 cells by MTT assay
[3] = Inhibition of TNF-alpha-induced NFkappaB activation in human HepG2 cells after 1 hr by luciferase reporter assay; settings: HepG2, 1 h
Procedure, shortened: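 HepG2 cells seeded at 1.5 × 10^5 per well, grown 24 h, then transiently transfected with NF-kB-responsive firefly luciferase reporter (minimal CMV promoter, tandem NF-kB response elements). Pretreated 1 h with DMSO vehicle or compound, then 10 ng/mL TNFα for 1 h; cells lysed, luciferin added, luminescence read.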

HepG2 [4] = assay: Inhibition of NF-kappaB-induced iNOS mRNA expression in TNF-alpha-stimulated human HepG2 cells after 1 hr by RT-PCR analysis; procedure, shortened: as §1
HepG2 [5] = assay: Inhibition of NF-kappaB-induced iNOS mRNA expression in TNF-alpha-stimulated human HepG2 cells at 0.1 to 10 uM after 1 hr by RT-PCR analysis; procedure, shortened: as §1
HepG2 [6] = assay: Inhibition of NF-kappaB-induced COX2 mRNA expression in TNF-alpha-stimulated human HepG2 cells at 0.1 to 10 uM after 1 hr by RT-PCR analysis; procedure, shortened: as §1

SMILES | inhibition (HepG2 [1]) | Activity (HepG2 [2]) | IC50 [3] | inhibition (HepG2 [4]) | inhibition (HepG2 [5]) | inhibition (HepG2 [6])
C[C@@]1(CO)CC[C@]2(C(=O)O)[C@H](O)C[C@]3(C)C(=CC[C@@H]4[C@@]5(C)CCC(=O)[C@@](C)(CO)[C@@H]5CC[C@]43C)[C@@H]2C1 | Dose-dependent effect | Non-toxic | 6.5 µM | Dose-dependent effect |  | 
COC(=O)CC[C@]1(C)[C@H]2CC=C3[C@@H]4C[C@](C)(CO)CC[C@]4(C(=O)O)CC[C@@]3(C)[C@]2(C)CC[C@H]1C(C)(O)CO (some centres not stated) | Dose-dependent effect | Non-toxic | 9.4 µM | Dose-dependent effect |  | 
CC1(C)CC[C@]2(C(=O)O[C@@H]3O[C@H](CO)[C@@H](O)[C@H](O)[C@H]3O)CC[C@]3(C)C(=CC[C@@H]4[C@@]5(C)CC[C@H](O)[C@@](C)(CO)[C@@H]5[C@H](O)C[C@]43C)[C@@H]2C1 | Dose-dependent effect | Non-toxic | 16.4 µM | Dose-dependent effect |  | 
CC(=O)O[C@@H]1[C@@H](OC(C)=O)[C@H](O[C@H]2CC[C@@]3(C)[C@@H](CC[C@]4(C)[C@@H]3CC=C3[C@@H]5CC(C)(C)CC[C@]5(C(=O)O[C@@H]5O[C@H](CO[C@@H]6O[C@H](CO)[C@@H](O[C@@H]7O[C@@H](C)[C@H](O)[C@@H](O)[C@H]7O)[C@H](O)[C@H]6O)[C@@H](O)[C@H](O)[C@H]5O)CC[C@]34C)[C@]2(C)CO)OC[C@@H]1O | Dose-dependent effect | Non-toxic | 8.9 µM | Dose-dependent effect |  | 
CC(=O)O[C@@H]1[C@@H](O)[C@H](O[C@H]2CC[C@@]3(C)[C@@H](CC[C@]4(C)[C@@H]3CC=C3[C@@H]5CC(C)(C)CC[C@]5(C(=O)O[C@@H]5O[C@H](CO[C@@H]6O[C@H](CO)[C@@H](O[C@@H]7O[C@@H](C)[C@H](O)[C@@H](O)[C@H]7O)[C@H](O)[C@H]6O)[C@@H](O)[C@H](O)[C@H]5O)CC[C@]34C)[C@]2(C)CO)OC[C@@H]1OC(C)=O | Dose-dependent effect | Non-toxic | 9.3 µM | Dose-dependent effect |  | 
CC1(C)CC[C@]2(C(=O)O)CC[C@]3(C)C(=CC[C@@H]4[C@@]5(C)CC[C@H](O)[C@@](C)(CO)[C@@H]5[C@H](O)C[C@]43C)[C@@H]2C1 | Dose-dependent effect | Non-toxic | 1.4 µM | Dose-dependent effect |  | 
CC1(C)CC[C@]2(C(=O)O[C@@H]3O[C@H](CO)[C@@H](O)[C@H](O)[C@H]3O)CC[C@]3(C)C(=CC[C@@H]4[C@@]5(C)CC[C@H](O)[C@@](C)(CO)[C@@H]5CC[C@]43C)[C@@H]2C1 | Dose-dependent effect | Non-toxic | 9.1 µM | Dose-dependent effect |  | 
C[C@@H]1O[C@@H](O[C@H]2[C@H](O[C@H]3CC[C@@]4(C)[C@@H](CC[C@]5(C)[C@@H]4CC=C4[C@@H]6CC(C)(C)CC[C@]6(C(=O)O)CC[C@]45C)[C@]3(C)CO)OC[C@H](O)[C@@H]2O)[C@H](O)[C@H](O)[C@H]1O [ALPHA-HEDERIN] | Dose-dependent effect | Non-toxic | 5.5 µM | Dose-dependent effect |  | 
C[C@@H]1O[C@@H](O[C@H]2[C@H](O)[C@@H](O)[C@H](OC[C@H]3O[C@@H](OC(=O)[C@]45CCC(C)(C)C[C@H]4C4=CC[C@@H]6[C@@]7(C)CC[C@H](O[C@@H]8OC[C@H](O)[C@H](O)[C@H]8O)[C@@](C)(CO)[C@@H]7CC[C@@]6(C)[C@]4(C)CC5)[C@H](O)[C@@H](O)[C@@H]3O)O[C@@H]2CO)[C@H](O)[C@H](O)[C@H]1O [CAULOSIDE D] | Dose-dependent effect | Non-toxic | 9.2 µM | Dose-dependent effect |  | 
CC1(C)CC[C@]2(C(=O)O[C@@H]3O[C@H](CO[C@@H]4O[C@H](CO)[C@@H](O)[C@H](O)[C@H]4O)[C@@H](O)[C@H](O)[C@H]3O)CC[C@]3(C)C(=CC[C@@H]4[C@@]5(C)CC[C@H](O)[C@@](C)(CO)[C@@H]5CC[C@]43C)[C@@H]2C1 [DIPSACUSSAPONIN A] | Dose-dependent effect | Non-toxic | 6.2 µM | Dose-dependent effect |  | 
CC1(C)CC[C@]2(C(=O)O)CC[C@]3(C)C(=CC[C@@H]4[C@@]5(C)CC[C@H](O)[C@@](C)(CO)[C@@H]5CC[C@]43C)[C@@H]2C1 [HEDERAGENIN] |  |  | > 20 µM |  | inactive | inactive
C[C@@H]1O[C@@H](O[C@H]2[C@H](O[C@H]3CC[C@@]4(C)[C@@H](CC[C@]5(C)[C@@H]4CC=C4[C@@H]6CC(C)(C)CC[C@]6(C(=O)O[C@@H]6O[C@H](CO[C@@H]7O[C@H](CO)[C@@H](O[C@@H]8O[C@@H](C)[C@H](O)[C@@H](O)[C@H]8O)[C@H](O)[C@H]7O)[C@@H](O)[C@H](O)[C@H]6O)CC[C@]45C)[C@]3(C)CO)OC[C@H](O)[C@@H]2O)[C@H](O)[C@H](O)[C@H]1O [KALOPANAXSAPONIN B] | Dose-dependent effect | Non-toxic | 0.8 µM | Dose-dependent effect |  | 
C[C@@H]1O[C@@H](O[C@H]2[C@H](O[C@H]3CC[C@@]4(C)[C@@H](CC[C@]5(C)[C@@H]4CC=C4[C@@H]6CC(C)(C)CC[C@]6(C(=O)O[C@@H]6O[C@H](CO[C@@H]7O[C@H](CO)[C@@H](O[C@@H]8O[C@@H](C)[C@H](O)[C@@H](O)[C@H]8O)[C@H](O)[C@H]7O)[C@@H](O)[C@H](O)[C@H]6O)CC[C@]45C)[C@]3(C)CO)OC[C@H](O)[C@@H]2O[C@@H]2O[C@H](CO)[C@@H](O)[C@H](O)[C@H]2O)[C@H](O)[C@H](O)[C@H]1O [KALOPANAXSAPONIN C] | Dose-dependent effect | Non-toxic | 3.9 µM | Dose-dependent effect |  | 
C[C@@]1(CO)CC[C@]2(C(=O)O)CC[C@]3(C)C(=CC[C@@H]4[C@@]5(C)CC[C@H](O)[C@@](C)(CO)[C@@H]5CC[C@]43C)[C@@H]2C1 [NIPPONOGENIN E] |  |  | > 20 µM |  |  | 
C[C@@H]1O[C@@H](O[C@H]2[C@H](O)[C@@H](O)[C@H](OC[C@H]3O[C@@H](OC(=O)[C@]45CCC(C)(C)C[C@H]4C4=CC[C@@H]6[C@@]7(C)CC[C@H](O[C@@H]8OC[C@H](O)[C@H](O)[C@H]8O[C@@H]8O[C@@H](C)[C@H](O)[C@@H](O[C@@H]9OC[C@@H](O)[C@H](O)[C@H]9O)[C@H]8O)[C@@](C)(CO)[C@@H]7CC[C@@]6(C)[C@]4(C)CC5)[C@H](O)[C@@H](O)[C@@H]3O)O[C@@H]2CO)[C@H](O)[C@H](O)[C@H]1O [SIEBOLDIANOSIDE A] | Dose-dependent effect | Non-toxic | 0.6 µM | Dose-dependent effect |  | 
O=C(O)c1cc(/N=N/c2ccc(S(=O)(=O)Nc3ccccn3)cc2)ccc1O [SULFASALAZINE] |  |  | 0.9 µM |  |  | 
